# In ChEMBL document CHEMBL4138314, “Synthesis and Evaluation of N-Phenyl-3-sulfamoyl-benzamide Derivatives as Capsid Assembly Modulators Inhibiting Hepatitis B Virus (HBV)” (J Med Chem, 2018):
# Test system: HBV genotype D
# Test: Antiviral activity against HBV genotype D infected in chimeric mouse with humanized liver assessed as log reduction in viral DNA level in serum at 0.03 mg/kg, po qd for 28 days by RT-PCR method
# Format: functional, hepatitis B virus genotype D
# Method in brief: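 HBV genotype D-infected chimeric mice with humanized liver (human hepatocyte replacement index ≥70%, judged by serum human albumin). Dosing was once daily for 28 days: test article 200 mg/kg s.c., entecavir 0.03 mg/kg oral as positive control, and oral saline as negative control. The read-out was serum HBV DNA (copies/mL), given as mean log change from baseline at day 29.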
smiles,measurement,value
C=C1[C@H](CO)[C@@H](O)C[C@@H]1n1cnc2c(=O)[nH]c(N)nc21.O [ENTECAVIR],log(activity),3.03
